Reference: ChEMBL document CHEMBL4229410, “Facile construction of fused benzimidazole-isoquinolinones that induce cell-cycle arrest and apoptosis in colorectal cancer cells” (Bioorg Med Chem, 2018)
Calls of active or inactive are those of the source. The rule behind the calls is not given here.

What was measured:
HT-29 [1] = test: Growth inhibition of human HT-29 cells by MTT assay; assay type: functional
How it was run: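 MTT viability assay: 3×10³ cells/well were pre-incubated for 24 h, then exposed to 0, 12.5, 25, 50, 100 or 200 μM for 12, 24, 48 or 72 h. MTT was added at 0.5 mg/mL final for 4 h, formazan dissolved in DMSO, and absorbance read at 570 nm. GI₅₀ was taken from growth-inhibition curves; mean ± SD of three independent experiments, each in sextuplicate.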

HT-29 [2] = test: Inhibition of colony formation in human HT-29 cells assessed as reduction in colony size at 25 to 75 uM treated for 48 hrs followed by compound washout and measured after 14 hrs by crystal violet staining based assay; assay type: functional, cell-based
HT-29 [3] = test: Cell cycle arrest in human HT-29 cells assessed as increase in accumulation at G2/M-phase after 48 hrs by propidium iodide staining based flow cytometry; assay type: functional
SW-620 [4] = test: Induction of apoptosis in human SW620 cells assessed as increase in apoptotic bodies after 48 hrs by Hoechst 33342 staining based fluorescence microscopic analysis; assay type: functional, cell-based
SW-620 [5] = test: Induction of apoptosis in human SW620 cells assessed as late apoptotic cells at 75 uM after 48 hrs by Annexin-V-FITC/propidium iodide staining based flow cytometry (reference value: 1.2%); assay type: functional
HT-29 [6] = test: Induction of apoptosis in human HT-29 cells assessed as necrotic cells at 75 uM after 48 hrs by Annexin-V-FITC/propidium iodide staining based flow cytometry (reference value: 1.6%); assay type: functional
SW-620 [7] = test: Induction of apoptosis in human SW620 cells assessed as reduction in BCL2 expression after 48 hrs by Western blot analysis; assay type: functional, cell-based
SW-620 [8] = test: Induction of apoptosis in human SW620 cells assessed as reduction in MCL1 expression after 48 hrs by Western blot analysis; assay type: functional, cell-based
HT-29 [9] = test: Increase in PTEN expression in human HT-29 cells after 48 hrs by Western blot analysis; assay type: functional, cell-based
How it was run: (§1)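 HT29 or SW620 cells were treated at 0, 25, 50 and 75 μM for 48 h and lysed in RIPA with protease and phosphatase inhibitors. Protein was quantified by BCA. 50 μg lysate was run on 8–15% SDS-PAGE and transferred to PVDF. Blocking was 5% BSA/TBST for 2 h; primary antibodies were applied overnight at 4 °C, then HRP secondary 1 h at room temperature.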

SW-620 [10] = test: Effect on total AKT expression in human SW620 cells up to 75 uM after 48 hrs by Western blot analysis; assay type: ADME, cell-based; conditions: sw-620, 48 h; how it was run: as §1
[11] = system: Tyrosine-protein kinase ABL1 (Homo sapiens), P00519 [E255K]; test: Inhibition of human phosphorylated ABL1 E255K mutant (S229 to K512 residues) expressed in mammalian expression system assessed as residual activity at 5 uM by KINOMEscan assay relative to control
Tyrosine-protein kinase ABL1 (Homo sapiens), P00519 [E255K], sequence (P00519 whole entry E255K, the tested form may be a part): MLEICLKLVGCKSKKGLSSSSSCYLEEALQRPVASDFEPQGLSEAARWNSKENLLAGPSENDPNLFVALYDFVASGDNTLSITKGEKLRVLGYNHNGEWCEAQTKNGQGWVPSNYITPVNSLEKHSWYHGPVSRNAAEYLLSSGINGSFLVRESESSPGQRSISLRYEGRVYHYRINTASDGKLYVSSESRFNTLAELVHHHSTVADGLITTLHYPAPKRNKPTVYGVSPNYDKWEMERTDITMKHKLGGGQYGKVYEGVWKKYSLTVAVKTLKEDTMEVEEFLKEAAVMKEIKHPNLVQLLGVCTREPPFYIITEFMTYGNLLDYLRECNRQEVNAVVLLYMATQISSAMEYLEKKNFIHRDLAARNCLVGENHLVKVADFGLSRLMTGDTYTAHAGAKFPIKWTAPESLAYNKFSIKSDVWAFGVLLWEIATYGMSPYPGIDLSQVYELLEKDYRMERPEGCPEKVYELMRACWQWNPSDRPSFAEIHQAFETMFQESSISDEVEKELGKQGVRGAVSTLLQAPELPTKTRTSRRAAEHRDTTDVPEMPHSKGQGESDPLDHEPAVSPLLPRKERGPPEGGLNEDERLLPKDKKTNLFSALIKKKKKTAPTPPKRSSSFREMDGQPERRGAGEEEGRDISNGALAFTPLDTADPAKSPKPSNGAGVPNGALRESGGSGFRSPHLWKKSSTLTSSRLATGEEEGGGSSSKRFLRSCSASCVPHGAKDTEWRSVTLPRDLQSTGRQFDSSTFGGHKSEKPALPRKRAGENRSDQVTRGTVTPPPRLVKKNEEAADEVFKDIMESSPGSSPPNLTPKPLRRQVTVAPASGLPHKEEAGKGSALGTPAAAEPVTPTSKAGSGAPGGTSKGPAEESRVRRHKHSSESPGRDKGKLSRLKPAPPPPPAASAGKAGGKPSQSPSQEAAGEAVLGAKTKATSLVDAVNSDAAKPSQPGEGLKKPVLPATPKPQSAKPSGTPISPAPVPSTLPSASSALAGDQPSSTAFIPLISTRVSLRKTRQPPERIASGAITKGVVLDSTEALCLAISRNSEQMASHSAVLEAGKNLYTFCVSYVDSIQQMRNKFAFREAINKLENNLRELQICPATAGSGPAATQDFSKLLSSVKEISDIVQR

[12] = molecular target: Activin receptor type-1B (Homo sapiens) (UniProt P36896); test: Inhibition of human ACVR1B (S187 to I505 residues) expressed in bacterial expression system assessed as residual activity at 5 uM by KINOMEscan assay relative to control
[13] = molecular target: RAC-alpha serine/threonine-protein kinase (Homo sapiens, UniProt P31749); test: Inhibition of human AKT1 expressed in bacterial expression system assessed as residual activity at 5 uM by KINOMEscan assay relative to control
[14] = molecular target: ALK tyrosine kinase receptor (Homo sapiens, UniProt Q9UM73); test: Inhibition of human ALK (I1088 to E1409 residues) expressed in mammalian expression system assessed as residual activity at 5 uM by KINOMEscan assay relative to control
ALK tyrosine kinase receptor, sequence (Q9UM73 19-1620 limits assumed): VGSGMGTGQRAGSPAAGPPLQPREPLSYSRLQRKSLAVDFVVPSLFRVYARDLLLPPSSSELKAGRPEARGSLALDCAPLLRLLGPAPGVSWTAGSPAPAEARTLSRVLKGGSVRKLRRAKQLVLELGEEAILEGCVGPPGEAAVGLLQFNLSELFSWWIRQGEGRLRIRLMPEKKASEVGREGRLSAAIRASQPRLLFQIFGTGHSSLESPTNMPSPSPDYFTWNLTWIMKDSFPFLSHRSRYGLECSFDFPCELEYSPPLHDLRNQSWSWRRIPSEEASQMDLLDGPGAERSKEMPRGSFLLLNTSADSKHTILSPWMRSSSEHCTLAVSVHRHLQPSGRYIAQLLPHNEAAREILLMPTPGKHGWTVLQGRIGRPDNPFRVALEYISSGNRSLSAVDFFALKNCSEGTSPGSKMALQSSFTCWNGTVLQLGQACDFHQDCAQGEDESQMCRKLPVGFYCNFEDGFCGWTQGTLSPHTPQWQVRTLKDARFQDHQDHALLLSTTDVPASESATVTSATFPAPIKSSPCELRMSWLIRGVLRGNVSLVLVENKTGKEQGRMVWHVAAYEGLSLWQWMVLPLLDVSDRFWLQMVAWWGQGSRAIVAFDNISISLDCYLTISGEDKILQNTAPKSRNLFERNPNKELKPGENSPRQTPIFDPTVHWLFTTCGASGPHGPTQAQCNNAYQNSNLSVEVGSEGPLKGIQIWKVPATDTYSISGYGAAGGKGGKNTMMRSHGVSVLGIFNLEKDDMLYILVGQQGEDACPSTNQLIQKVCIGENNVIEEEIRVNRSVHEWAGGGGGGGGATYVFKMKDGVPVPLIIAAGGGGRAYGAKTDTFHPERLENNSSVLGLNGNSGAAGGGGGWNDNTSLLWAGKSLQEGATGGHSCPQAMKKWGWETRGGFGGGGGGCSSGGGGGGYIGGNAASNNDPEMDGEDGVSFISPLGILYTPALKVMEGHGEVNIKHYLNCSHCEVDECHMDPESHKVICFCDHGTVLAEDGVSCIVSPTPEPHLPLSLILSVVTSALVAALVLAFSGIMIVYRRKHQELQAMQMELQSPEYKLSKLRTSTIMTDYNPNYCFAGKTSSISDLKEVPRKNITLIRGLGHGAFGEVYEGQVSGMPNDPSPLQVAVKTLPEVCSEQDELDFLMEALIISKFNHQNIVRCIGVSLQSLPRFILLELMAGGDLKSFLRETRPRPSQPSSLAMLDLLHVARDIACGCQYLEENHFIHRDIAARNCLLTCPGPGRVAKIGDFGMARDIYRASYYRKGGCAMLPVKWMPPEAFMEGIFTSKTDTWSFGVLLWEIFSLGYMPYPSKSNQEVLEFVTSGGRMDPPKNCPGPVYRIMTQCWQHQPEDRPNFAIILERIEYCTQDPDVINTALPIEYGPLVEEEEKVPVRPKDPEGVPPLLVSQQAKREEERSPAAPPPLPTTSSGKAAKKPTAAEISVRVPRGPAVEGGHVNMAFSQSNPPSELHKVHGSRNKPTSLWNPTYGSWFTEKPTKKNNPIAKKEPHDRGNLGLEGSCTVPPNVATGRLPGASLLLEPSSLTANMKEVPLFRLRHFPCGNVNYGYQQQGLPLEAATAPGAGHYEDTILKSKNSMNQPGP

[15] = molecular target: Cyclin-dependent kinase 19 (Homo sapiens, UniProt Q9BWU1); test: Inhibition of human CDK11 (M1 to N360 residues) expressed in bacterial expression system assessed as residual activity at 5 uM by KINOMEscan assay relative to control
[16] = molecular target: Mitogen-activated protein kinase 9 (Homo sapiens, UniProt P45984); test: Inhibition of full length human JNK2 (M1 to Q382 residues) expressed in mammalian expression system assessed as residual activity at 5 uM by KINOMEscan assay relative to control
Mitogen-activated protein kinase 9, sequence (P45984 whole entry, looked up, the tested form may be a part): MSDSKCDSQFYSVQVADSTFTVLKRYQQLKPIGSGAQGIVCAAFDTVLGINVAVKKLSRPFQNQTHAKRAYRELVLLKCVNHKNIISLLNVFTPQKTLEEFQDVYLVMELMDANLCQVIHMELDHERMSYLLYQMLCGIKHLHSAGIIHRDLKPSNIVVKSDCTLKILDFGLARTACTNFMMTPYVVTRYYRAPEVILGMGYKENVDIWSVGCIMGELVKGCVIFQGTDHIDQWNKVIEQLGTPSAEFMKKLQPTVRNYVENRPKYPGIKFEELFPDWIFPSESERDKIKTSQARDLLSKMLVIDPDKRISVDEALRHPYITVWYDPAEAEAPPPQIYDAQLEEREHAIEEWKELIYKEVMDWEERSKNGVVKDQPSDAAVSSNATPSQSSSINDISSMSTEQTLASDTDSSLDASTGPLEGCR

[17] = system: Mast/stem cell growth factor receptor Kit (Homo sapiens), P10721 [V559D,T670I]; test: Inhibition of human KIT (I571 to D952 residues) V559D/T670I double mutant expressed in bacterial expression system assessed as residual activity at 5 uM by KINOMEscan assay relative to control
Mast/stem cell growth factor receptor Kit (Homo sapiens), P10721 [V559D,T670I], sequence (P10721 whole entry V559D/T670I, the tested form may be a part): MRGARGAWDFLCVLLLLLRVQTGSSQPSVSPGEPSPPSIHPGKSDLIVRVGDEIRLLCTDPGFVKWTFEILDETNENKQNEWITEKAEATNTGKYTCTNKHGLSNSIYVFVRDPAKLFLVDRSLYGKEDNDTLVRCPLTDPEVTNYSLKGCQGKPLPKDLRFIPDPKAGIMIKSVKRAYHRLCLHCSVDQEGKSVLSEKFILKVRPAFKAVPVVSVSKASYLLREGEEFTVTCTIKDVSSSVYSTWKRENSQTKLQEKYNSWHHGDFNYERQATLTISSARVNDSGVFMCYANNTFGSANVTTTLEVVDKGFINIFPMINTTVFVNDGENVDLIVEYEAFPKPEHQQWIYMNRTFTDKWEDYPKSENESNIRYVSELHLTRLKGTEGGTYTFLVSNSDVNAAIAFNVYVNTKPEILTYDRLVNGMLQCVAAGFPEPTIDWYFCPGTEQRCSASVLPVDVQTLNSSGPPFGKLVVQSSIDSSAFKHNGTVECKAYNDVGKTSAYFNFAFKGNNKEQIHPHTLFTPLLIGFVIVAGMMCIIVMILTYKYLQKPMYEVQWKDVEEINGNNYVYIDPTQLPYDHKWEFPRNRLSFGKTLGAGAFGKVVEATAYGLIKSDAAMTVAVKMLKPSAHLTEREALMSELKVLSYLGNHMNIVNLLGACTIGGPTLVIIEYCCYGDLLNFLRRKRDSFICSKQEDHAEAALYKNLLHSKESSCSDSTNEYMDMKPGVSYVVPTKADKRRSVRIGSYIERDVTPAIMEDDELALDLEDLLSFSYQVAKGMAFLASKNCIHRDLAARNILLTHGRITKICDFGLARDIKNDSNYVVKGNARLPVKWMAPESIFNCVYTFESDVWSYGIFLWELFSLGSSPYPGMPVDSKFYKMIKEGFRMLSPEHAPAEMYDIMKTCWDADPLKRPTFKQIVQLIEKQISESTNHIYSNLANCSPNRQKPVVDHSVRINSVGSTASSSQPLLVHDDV

[18] = molecular target: Dual specificity mitogen-activated protein kinase kinase 1 (Homo sapiens, UniProt Q02750); test: Inhibition of full length human MEK1 (M1 to V393 residues) expressed in mammalian expression system assessed as residual activity at 5 uM by KINOMEscan assay relative to control
[19] = molecular target: Mitogen-activated protein kinase 14 (Homo sapiens, UniProt Q16539); test: Inhibition of full length human p38alpha (M1 to S360 residues) expressed in bacterial expression system assessed as residual activity at 5 uM by KINOMEscan assay relative to control
[20] = molecular target: Platelet-derived growth factor receptor beta (Homo sapiens, UniProt P09619); test: Inhibition of human PDGFRB (V582 to Y1009 residues) expressed in bacterial expression system assessed as residual activity at 5 uM by KINOMEscan assay relative to control
[21] = molecular target: Serine/threonine-protein kinase pim-3 (Homo sapiens, UniProt Q86V86); test: Inhibition of human PIM3 (G16 to A317 residues) expressed in bacterial expression system assessed as residual activity at 5 uM by KINOMEscan assay relative to control
[22] = molecular target: T1, cAMP-dependent protein kinase catalytic subunit alpha (Homo sapiens, UniProt P17612); test: Inhibition of human PKACalpha (G10 to F351 residues) expressed in bacterial expression system assessed as residual activity at 5 uM by KINOMEscan assay relative to control
[23] = molecular target: Proto-oncogene tyrosine-protein kinase Src (Homo sapiens, UniProt P12931); test: Inhibition of human SRC (L240 to L536 residues) expressed in bacterial expression system assessed as residual activity at 5 uM by KINOMEscan assay relative to control
Aurora kinase A = Aurora kinase A (Homo sapiens, UniProt O14965); test: Binding affinity to human AURKA (E122 to K401 residues) expressed in mammalian expression system by KINOMEscan assay
Aurora kinase A, sequence (O14965 whole entry, the tested form may be a part): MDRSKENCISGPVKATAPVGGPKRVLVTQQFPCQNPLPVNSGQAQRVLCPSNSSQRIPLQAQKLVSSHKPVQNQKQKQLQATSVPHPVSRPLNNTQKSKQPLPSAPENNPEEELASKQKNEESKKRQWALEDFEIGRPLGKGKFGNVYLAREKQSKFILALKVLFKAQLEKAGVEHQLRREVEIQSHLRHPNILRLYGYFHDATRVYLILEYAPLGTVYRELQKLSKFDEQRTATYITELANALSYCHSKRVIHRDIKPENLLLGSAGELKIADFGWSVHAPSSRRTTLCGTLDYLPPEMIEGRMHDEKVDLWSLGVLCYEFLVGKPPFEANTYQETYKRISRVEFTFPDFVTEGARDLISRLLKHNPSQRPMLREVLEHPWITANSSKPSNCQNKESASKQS

[24] = molecular target: Cyclin-dependent kinase 9 (Homo sapiens, UniProt P50750); test: Binding affinity to full length human CDK9 (M1 to F372 residues) expressed in bacterial expression system by KINOMEscan assay
Cyclin-dependent kinase 9, sequence (P50750 whole entry, the tested form may be a part): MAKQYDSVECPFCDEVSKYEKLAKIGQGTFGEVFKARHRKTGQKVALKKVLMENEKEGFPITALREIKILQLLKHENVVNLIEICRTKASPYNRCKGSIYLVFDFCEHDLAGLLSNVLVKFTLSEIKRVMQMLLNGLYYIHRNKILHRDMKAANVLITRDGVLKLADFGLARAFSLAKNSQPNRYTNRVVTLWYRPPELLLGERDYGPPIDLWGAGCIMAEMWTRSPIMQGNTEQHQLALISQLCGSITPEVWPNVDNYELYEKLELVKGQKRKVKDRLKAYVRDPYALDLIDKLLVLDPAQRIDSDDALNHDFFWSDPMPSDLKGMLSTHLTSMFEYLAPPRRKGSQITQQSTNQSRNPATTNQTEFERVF

[25] = molecular target: Fibroblast growth factor receptor 3 (Homo sapiens, UniProt P22607); test: Binding affinity to partial length human FGFR3 (R442 to S771 residues) expressed in bacterial expression system by KINOMEscan assay
[26] = molecular target: Serine/threonine-protein kinase PAK 1 (Homo sapiens, UniProt Q13153); test: Binding affinity to human PAK1 (S149 to H545 residues) expressed in bacterial expression system by KINOMEscan assay
[27] = molecular target: T1, cAMP-dependent protein kinase catalytic subunit alpha; test: Binding affinity to human PKACalpha (G10 to F351 residues) expressed in bacterial expression system by KINOMEscan assay

CC(C)CN(C(=O)c1cccnc1)c1c2ccccc2c(=O)n2c1[nH]c1ccccc12
GI50 (HT-29 [1]): 24.1 µM | inhibition (HT-29 [2]): Active | Activity (HT-29 [3]): Dose-dependent effect | Activity (SW-620 [4]): Dose-dependent effect | Activity (SW-620 [5]): 19.6% | Activity (HT-29 [6]): 18.8% | Activity (SW-620 [7]): Dose-dependent effect | Activity (SW-620 [8]): Dose-dependent effect | Activity (HT-29 [9]): Dose-dependent effect | Activity (SW-620 [10]): Non-Toxic | Activity [11]: 69% | Activity [12]: 92% | Activity [13]: 98% | Activity [14]: 65% | Activity [15]: 77% | Activity [16]: 96% | Activity [17]: 98% | Activity [18]: 91% | Activity [19]: 100% | Activity [20]: 100% | Activity [21]: 100% | Activity [22]: 88% | Activity [23]: 100% | Kd (Aurora kinase A): ≥ 5 µM | Kd [24]: ≥ 5 µM | Kd [25]: ≥ 5 µM | Kd [26]: ≥ 5 µM | Kd [27]: ≥ 5 µM
